Each structure is given as a SMILES string. Values after ≈ are worked out from the molar mass of the structure shown. Numbered stars: 1 amine (or outer) side, 2 acyl side, 3 side chain; on linkers, the order of the positions; unused ones are H or OH. Peptide text beside a SMILES is read from it. * marks the point of attachment. Piperazinyl(4-(2,3-Cl2Ph)) = Clc1cccc(N2CCN(*)CC2)c1Cl; Thiocarbamoyl(N-4-ClPh) = S=C(Nc1ccc(Cl)cc1)*; Thiocarbamoyl(4-MeOPh) = COc1ccc(NC(=S)*)cc1; X1 = Fc1ccc2c(C3CCN(*)CC3)noc2c1; NH(2-F-phenyl) = Fc1ccccc1N*; CO = O=C([*:1])[*:2]; OcHex = C1CCC(O*)CC1

In ChEMBL document CHEMBL1932971, “Synthesis of uriedo and thiouriedo derivatives of peptide conjugated heterocycles - A new class of promising antimicrobials” (2012) one finds MIC, zone of inhibition and Ratio data, which are given here for 5 compounds.

Format in all cases: functional
Test [1] deals with Aspergillus flavus. In words: Antifungal activity against Aspergillus flavus after 72 hrs by microdilution method.
Test [2] deals with Aspergillus flavus. The experiment in a line: Antifungal activity against Aspergillus flavus at 30 ug/ml after 72 hrs by agar well diffusion method. Particulars: read-out: DIZ. Summed up: (§1)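 Fungal well diffusion. Inocula were subcultured in nutrient broth for one day, then spread on solidified medium. Compounds were made as a 1 mg/mL DMSO stock and diluted to 30 µg/mL final. Each 6 mm well got 0.1 mL. Controls were bavistin (reference) and DMSO (negative). Plates stood for 3 days at room temperature. Inhibition zone was measured in mm as the mean of three determinations.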
For orientation: A growth-free zone around the sample is the usual read-out of agar diffusion tests.

Test [3] deals with Fusarium oxysporum. The experiment in a line: Ratio of bavistin MIC to compound MIC for Fusarium oxysporum after 72 hrs by microdilution method.
For test [4], the system named is Xanthomonas oryzae. In words: Antibacterial activity against Xanthomonas oryzae at 30 ug/ml after 24 hrs by agar well diffusion method. The note with it: read-out: DIZ.
Test [5] has as its system Klebsiella pneumoniae. In words: Antibacterial activity against Klebsiella pneumoniae at 30 ug/ml after 24 hrs by agar well diffusion method. The note with it: read-out: DIZ. In short, it runs like this: (§2)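 Agar well diffusion. Inocula were grown in nutrient broth at 37 °C for 24 h, then subcultured in nutrient broth at room temperature. Compounds were made as a 1 mg/mL DMSO stock and diluted to 30 µg/mL final. Nutrient agar plates were spread-inoculated and 6 mm wells each got 0.1 mL. Controls were amoxicillin (reference) and DMSO (negative). Incubation was 24 h at 37 °C. Inhibition zone was measured in mm as the mean of three determinations.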

Test [6] has as its system Aspergillus flavus. In words: Ratio of bavistin MIC to compound MIC for Aspergillus flavus after 72 hrs by microdilution method.
Test [7] concerns Aspergillus niger. In words: Antifungal activity against Aspergillus niger at 30 ug/ml after 72 hrs by agar well diffusion method. The note with it: read-out: DIZ. In short, it runs like this: as §1
Test [8] concerns Escherichia coli. The experiment in a line: Antibacterial activity against Escherichia coli at 30 ug/ml after 24 hrs by agar well diffusion method. The note with it: read-out: DIZ. Summed up: as §2
The test system of test [9] is Fusarium oxysporum. In words: Antifungal activity against Fusarium oxysporum at 30 ug/ml after 72 hrs by agar well diffusion method. Particulars: read-out: DIZ. Summed up: as §1
For test [10], the system named is Aspergillus niger. The experiment in a line: Ratio of bavistin MIC to compound MIC for Aspergillus niger after 72 hrs by microdilution method. For orientation: Broth dilution looks for growth in wells or tubes with falling amounts of substance.
In test [11] the test system is Aspergillus niger. The experiment in a line: Antifungal activity against Aspergillus niger after 72 hrs by microdilution method.
Test [12] deals with Staphylococcus aureus. The experiment in a line: Antibacterial activity against coagulase-positive Staphylococcus aureus at 30 ug/ml after 24 hrs by agar well diffusion method. The note with it: read-out: DIZ. In short, it runs like this: as §2
For test [13], the system named is Fusarium oxysporum. In words: Antifungal activity against Fusarium oxysporum after 72 hrs by microdilution method.

As to `CC(C)[C@H](NC(=O)CNC(=O)[C@@H]1CCCN1C(=O)[C@H](Cc1ccccc1)NC(=O)CNC(=O)[C@H](CCC(=O)OC1CCCCC1)NC(=O)CNC(=O)Nc1ccccc1F)C(=O)NCC(=O)N[C@H](C(=O)N1CCC[C@H]1C(=O)NCC(=O)N[C@H](C(=O)NCC(=O)N[C@@H](Cc1ccccc1)C(=O)N1CCC[C@H]1C(=O)NCC(=O)N[C@@H](Cc1ccccc1)C(=O)NCC(=O)N[C@@H](Cc1ccccc1)C(=O)N1CCC[C@H]1C(=O)NCC(=O)N[C@H](C(=O)NCC(=O)N[C@H](C(=O)N1CCC[C@H]1C(=O)NCC(=O)N[C@H](C(=O)NCC(=O)N[C@@H](Cc1ccccc1)C(=O)N1CCC[C@H]1C(=O)N1CCN(c2cccc(Cl)c2Cl)CC1)C(C)C)C(C)C)C(C)C)C(C)C)C(C)C` ({NH(2-F-phenyl)-CO}-GE(OcHex)GFPGVGVPGVGFPGFGFPGVGVPGVGFP-{Piperazinyl(4-(2,3-Cl2Ph))}), the MIC (in general, the lowest concentration that inhibits growth of the organism) in test [1] was 1.75 µg/mL (≈ 0.551 µM); in [11], 2 µg/mL (≈ 0.629 µM); in [13], 2 µg/mL (≈ 0.629 µM). Besides, the zone of inhibition at 30 µg/mL in [2] is 42 mm; in [4], 19 mm; in test [5], 21 mm; in test [7] it was 48 mm; in [8], 22 mm; in test [9], 43 mm. The zone of inhibition at 30 µg/mL in test [12] came out at 20 mm. The Ratio in [3], in test [6] and in test [10] was 10 throughout.

Regarding `CC(C)[C@H](NC(=O)CNC(=O)[C@@H]1CCCN1C(=O)[C@H](Cc1ccccc1)NC(=O)CNC(=O)[C@H](CCC(=O)OC1CCCCC1)NC(=O)CNC(=S)Nc1ccc(Cl)cc1)C(=O)NCC(=O)N[C@H](C(=O)N1CCC[C@H]1C(=O)NCC(=O)N[C@H](C(=O)NCC(=O)N[C@H](C(=O)N1CCC[C@H]1C(=O)NCC(=O)N[C@H](C(=O)NCC(=O)N[C@H](C(=O)N1CCC[C@H]1C(=O)NCC(=O)N[C@@H](Cc1ccccc1)C(=O)NCC(=O)N[C@@H](Cc1ccccc1)C(=O)N1CCC[C@H]1C(=O)NCC(=O)N[C@@H](Cc1ccccc1)C(=O)NCC(=O)N[C@@H](Cc1ccccc1)C(=O)N1CCC[C@H]1C(=O)N1CCC(c2noc3cc(F)ccc23)CC1)C(C)C)C(C)C)C(C)C)C(C)C)C(C)C` ({Thiocarbamoyl(N-4-ClPh)}-GE(OcHex)GFPGVGVPGVGVPGVGVPGFGFPGFGFP-X1), the values for the minimum inhibitory concentration (MIC) in [1], in test [11] and in test [13] were 1.75 µg/mL (≈ 0.547 µM), 1.75 µg/mL (≈ 0.547 µM) and 2.5 µg/mL (≈ 0.781 µM), respectively. Further, the zone of inhibition at 30 µg/mL in test [2] came to 40 mm; in test [4], 17 mm; in test [5], 19 mm; in [7], 45 mm; in test [8], 21 mm; in test [9], 41 mm. For the same compound, the zone of inhibition at 30 µg/mL in test [12] amounted to 17 mm. The Ratio in test [3], in test [6] and in [10] was 10 each time.

As to `COc1ccc(NC(=S)NCC(=O)N[C@@H](CCC(=O)OC2CCCCC2)C(=O)NCC(=O)N[C@@H](Cc2ccccc2)C(=O)N2CCC[C@H]2C(=O)NCC(=O)N[C@H](C(=O)NCC(=O)N[C@H](C(=O)N2CCC[C@H]2C(=O)NCC(=O)N[C@H](C(=O)NCC(=O)N[C@H](C(=O)N2CCC[C@H]2C(=O)NCC(=O)N[C@H](C(=O)NCC(=O)N[C@H](C(=O)N2CCC[C@H]2C(=O)NCC(=O)N[C@@H](Cc2ccccc2)C(=O)NCC(=O)N[C@@H](Cc2ccccc2)C(=O)N2CCC[C@H]2C(=O)NCC(=O)N[C@@H](Cc2ccccc2)C(=O)NCC(=O)N[C@@H](Cc2ccccc2)C(=O)N2CCC[C@H]2C(=O)N2CCC(c3noc4cc(F)ccc34)CC2)C(C)C)C(C)C)C(C)C)C(C)C)C(C)C)C(C)C)cc1` ({Thiocarbamoyl(4-MeOPh)}-GE(OcHex)GFPGVGVPGVGVPGVGVPGFGFPGFGFP-X1), the MIC in test [1], in test [11] and in test [13] was 2 µg/mL (≈ 0.626 µM) throughout. The zone of inhibition at 30 µg/mL in test [2] was determined as 38 mm; in test [4] it was 14 mm; in test [5], 16 mm; in [7], 43 mm; in [8], 17 mm; in test [9], 39 mm. Moreover, the zone of inhibition at 30 µg/mL in test [12] is 15 mm. For the same compound, the Ratio in test [3], in test [6] and in test [10] was 10 each time.

As for `CC(C)[C@H](NC(=O)CNC(=O)[C@@H]1CCCN1C(=O)[C@H](Cc1ccccc1)NC(=O)CNC(=O)[C@H](CCC(=O)OC1CCCCC1)NC(=O)CNC(=S)Nc1ccc(Cl)cc1)C(=O)NCC(=O)N[C@H](C(=O)N1CCC[C@H]1C(=O)NCC(=O)N[C@H](C(=O)NCC(=O)N[C@@H](Cc1ccccc1)C(=O)N1CCC[C@H]1C(=O)NCC(=O)N[C@@H](Cc1ccccc1)C(=O)NCC(=O)N[C@@H](Cc1ccccc1)C(=O)N1CCC[C@H]1C(=O)NCC(=O)N[C@H](C(=O)NCC(=O)N[C@H](C(=O)N1CCC[C@H]1C(=O)NCC(=O)N[C@H](C(=O)NCC(=O)N[C@@H](Cc1ccccc1)C(=O)N1CCC[C@H]1C(=O)N1CCN(c2cccc(Cl)c2Cl)CC1)C(C)C)C(C)C)C(C)C)C(C)C)C(C)C` ({Thiocarbamoyl(N-4-ClPh)}-GE(OcHex)GFPGVGVPGVGFPGFGFPGVGVPGVGFP-{Piperazinyl(4-(2,3-Cl2Ph))}), the MIC in [1] amounted to 2.5 µg/mL (≈ 0.779 µM); in [11], 2.5 µg/mL (≈ 0.779 µM); in [13] it was 3 µg/mL (≈ 0.935 µM). The zone of inhibition at 30 µg/mL in test [2] worked out at 39 mm; in [4], 16 mm; in test [5], 18 mm; in test [7], 44 mm; in test [8], 19 mm; in test [9], 40 mm. Also, the zone of inhibition at 30 µg/mL in [12] amounted to 16 mm. Further, the Ratio in test [3], in test [6] and in test [10] was 10 throughout.

In the case of `COc1ccc(NC(=S)NCC(=O)N[C@@H](CCC(=O)OC2CCCCC2)C(=O)NCC(=O)N[C@@H](Cc2ccccc2)C(=O)N2CCC[C@H]2C(=O)NCC(=O)N[C@H](C(=O)NCC(=O)N[C@H](C(=O)N2CCC[C@H]2C(=O)NCC(=O)N[C@H](C(=O)NCC(=O)N[C@@H](Cc2ccccc2)C(=O)N2CCC[C@H]2C(=O)NCC(=O)N[C@@H](Cc2ccccc2)C(=O)NCC(=O)N[C@@H](Cc2ccccc2)C(=O)N2CCC[C@H]2C(=O)NCC(=O)N[C@H](C(=O)NCC(=O)N[C@H](C(=O)N2CCC[C@H]2C(=O)NCC(=O)N[C@H](C(=O)NCC(=O)N[C@@H](Cc2ccccc2)C(=O)N2CCC[C@H]2C(=O)N2CCN(c3cccc(Cl)c3Cl)CC2)C(C)C)C(C)C)C(C)C)C(C)C)C(C)C)C(C)C)cc1` ({Thiocarbamoyl(4-MeOPh)}-GE(OcHex)GFPGVGVPGVGFPGFGFPGVGVPGVGFP-{Piperazinyl(4-(2,3-Cl2Ph))}), the MIC in test [1] came to 2.75 µg/mL (≈ 0.858 µM); in test [11] it was 2.75 µg/mL (≈ 0.858 µM); in test [13], 3.25 µg/mL (≈ 1.01 µM). The zone of inhibition at 30 µg/mL in [2] stood at 37 mm; in test [4], 13 mm; in [5], 15 mm; in [7], 42 mm; in test [8], 15 mm; in test [9], 38 mm. The zone of inhibition at 30 µg/mL in [12] was found to be 14 mm. The Ratio in test [3], in test [6] and in test [10] was 10 throughout.
